In brackets after ≈: the same amount, converted by molar mass. Activity calls are given as the source filed them. The rule behind the calls is not given here.
How the values were obtained:
[1] = target: T1, PI3-kinase p110-alpha/p85-alpha (Homo sapiens) (UniProt P27986+P42336); assay: Inhibition of human PI3K p110alpha/p85alpha at 10 uM using PIP2 as substrate incubated for 10 mins followed by ATP addition and measured after 30 mins in presence of 10 uM ATP by HTRF assay; format: protein-complex assay
[2] = target: T2, Serine/threonine-protein kinase mTOR (Homo sapiens, UniProt P42345); assay: Inhibition of human mTOR at 10 uM using 4EBP1 as substrate after 120 mins by [gamma-33P]-ATP assay
Outline: (§1)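 Single-point kinase screen by HotSpot radioisotope filter binding assay; compound at 10 μM with 10 μM ATP, reported as percent inhibition of PI3Kα and mTOR.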

[3] = target: PI3-kinase p110-alpha/p85-alpha (Homo sapiens, UniProt P42336); assay: Inhibition of human PI3K p110alpha/p85alpha using PIP2 as substrate incubated for 10 mins followed by ATP addition and measured after 30 mins in presence of 10 uM ATP by HTRF assay; format: protein-complex assay
PI3-kinase p110-alpha/p85-alpha, sequence (P27986 whole entry): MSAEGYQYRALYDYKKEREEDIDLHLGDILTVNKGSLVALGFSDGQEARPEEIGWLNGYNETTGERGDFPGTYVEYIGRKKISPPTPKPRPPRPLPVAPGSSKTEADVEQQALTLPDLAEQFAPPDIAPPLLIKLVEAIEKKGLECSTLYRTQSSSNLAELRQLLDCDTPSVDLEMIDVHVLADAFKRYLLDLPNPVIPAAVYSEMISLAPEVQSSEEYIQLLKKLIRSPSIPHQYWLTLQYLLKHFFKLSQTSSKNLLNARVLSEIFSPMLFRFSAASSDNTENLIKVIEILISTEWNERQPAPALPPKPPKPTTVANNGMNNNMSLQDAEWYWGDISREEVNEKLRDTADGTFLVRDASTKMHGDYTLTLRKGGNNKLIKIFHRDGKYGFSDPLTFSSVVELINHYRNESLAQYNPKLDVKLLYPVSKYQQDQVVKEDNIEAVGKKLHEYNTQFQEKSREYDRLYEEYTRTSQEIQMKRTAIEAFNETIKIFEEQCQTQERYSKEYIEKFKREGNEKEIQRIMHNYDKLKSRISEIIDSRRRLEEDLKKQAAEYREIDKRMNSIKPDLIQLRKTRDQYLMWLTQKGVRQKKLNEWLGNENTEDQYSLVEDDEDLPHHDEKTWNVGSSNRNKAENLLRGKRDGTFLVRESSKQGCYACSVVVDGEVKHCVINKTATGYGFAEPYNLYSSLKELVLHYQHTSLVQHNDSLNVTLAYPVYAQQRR
PI3-kinase p110-alpha/p85-alpha, sequence (P42336 whole entry): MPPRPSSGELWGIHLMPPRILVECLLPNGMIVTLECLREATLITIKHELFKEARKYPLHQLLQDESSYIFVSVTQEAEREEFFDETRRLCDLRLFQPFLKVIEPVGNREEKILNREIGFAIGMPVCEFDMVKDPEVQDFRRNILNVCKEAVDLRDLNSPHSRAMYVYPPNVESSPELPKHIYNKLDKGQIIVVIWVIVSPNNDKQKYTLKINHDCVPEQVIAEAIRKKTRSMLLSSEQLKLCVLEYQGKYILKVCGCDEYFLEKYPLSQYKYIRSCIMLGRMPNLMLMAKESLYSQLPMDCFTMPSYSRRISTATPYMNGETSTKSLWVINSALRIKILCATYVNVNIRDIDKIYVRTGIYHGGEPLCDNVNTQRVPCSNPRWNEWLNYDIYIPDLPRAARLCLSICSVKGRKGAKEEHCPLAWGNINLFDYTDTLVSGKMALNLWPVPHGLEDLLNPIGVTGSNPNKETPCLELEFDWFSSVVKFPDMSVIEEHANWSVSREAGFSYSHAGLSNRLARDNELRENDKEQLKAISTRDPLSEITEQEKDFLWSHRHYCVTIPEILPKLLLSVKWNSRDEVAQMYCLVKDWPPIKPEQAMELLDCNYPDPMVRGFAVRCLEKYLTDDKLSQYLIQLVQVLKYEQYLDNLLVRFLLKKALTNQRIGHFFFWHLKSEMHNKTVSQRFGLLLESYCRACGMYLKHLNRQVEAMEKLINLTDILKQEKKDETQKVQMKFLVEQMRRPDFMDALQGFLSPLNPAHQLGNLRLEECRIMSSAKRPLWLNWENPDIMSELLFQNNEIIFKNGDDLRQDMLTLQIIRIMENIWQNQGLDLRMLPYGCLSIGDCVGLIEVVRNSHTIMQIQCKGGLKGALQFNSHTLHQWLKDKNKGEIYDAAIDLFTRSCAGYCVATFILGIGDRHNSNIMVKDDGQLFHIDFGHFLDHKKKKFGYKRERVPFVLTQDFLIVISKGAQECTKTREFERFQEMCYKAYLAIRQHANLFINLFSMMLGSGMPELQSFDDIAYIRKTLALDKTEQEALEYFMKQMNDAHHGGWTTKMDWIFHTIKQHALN

[4] = Kinetic aqueous solubility of compound in 2% DMSO/Phosphate buffer saline incubated for 90 mins under shaking condition by; format: physicochemical; conditions: 2% DMSO/phosphate buffered saline, read-out: Kinetic_solubility
Outline: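 Maximum kinetic aqueous solubility measured in 2% DMSO/phosphate-buffered saline, pH 7.4.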

[5] = Half life in CD1 mouse liver microsomes at 1 uM incubated for 60 mins under shaking condition by LC-MS/MS analysis; format: ADME, Microsome
Outline: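 Metabolic stability in mouse liver microsomes with test compound at 1 μM; result expressed as t1/2 (min).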

[6] = Cytotoxicity against human primary fibroblasts assessed as cell viability at 10 uM after 48 hrs by celltiter-glo 2D luminescent assay relative to control; format: cell-based, Fibroblast; conditions: read-out: Activity
Outline: (§2)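 2D CellTiter-Glo luminescent viability screen, single 10 μM compound concentration, in MDA-MB-468, MDA-MB-231 and MCF7 breast cancer cells and in normal human dermal fibroblasts; output reported as percent of viable cells.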

MDA-MB-231 = assay: Antiproliferative activity against human MDA-MB-231 cells assessed as cell viability at 10 uM after 48 hrs by celltiter-glo 2D luminescent assay relative to control; format: functional; conditions: read-out: Activity; outline: as §2
MDA-MB-468 = assay: Antiproliferative activity against human MDA-MB-468 cells assessed as cell viability at 10 uM after 48 hrs by celltiter-glo 2D luminescent assay relative to control; format: functional; conditions: read-out: Activity; outline: as §2
MCF7 [7] = assay: Antiproliferative activity against human MCF7 cells assessed as cell viability at 10 uM after 48 hrs by celltiter-glo 2D luminescent assay relative to control; format: functional; conditions: read-out: Activity; outline: as §2
MCF7 [8] = assay: Antiproliferative activity against human MCF7 cells assessed as reduction in cell viability after 48 hrs by celltiter-glo 3D luminescent assay; format: functional, cell-based; conditions: MCF7, 48 h
Outline: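 MCF7 cells grown in 3D culture, viability read by CellTiter-Glo 3D luminescence; dose–response curves run up to 15 μM to derive IC50.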

[9] = target: T1, PI3-kinase p110-alpha/p85-alpha (Homo sapiens); assay: Inhibition of human PI3K p110alpha/p85alpha at 10 uM using PIP2 as substrate incubated for 10 mins followed by ATP addition and measured after 30 mins in presence of 10 uM ATP by HTRF assay relative to control; format: protein-complex assay
[10] = target: T2, Serine/threonine-protein kinase mTOR; assay: Inhibition of human mTOR at 10 uM using 4EBP1 as substrate after 120 mins by [gamma-33P]-ATP assay relative to control; outline: as §1

| inhibition [1] | inhibition [2] | IC50 [3] [nM] | solubility kinetic at 1.5 h [4] [µM] | half-life at 1 µM [5] [min] | IC50 (MCF7 [8]) [nM] | inhibition [9] [%] | inhibition [10] [%] | Compound | viability at 48 h, 10 µM [6] [%] | viability at 10 µM (MDA-MB-231) [%] | viability at 10 µM (MDA-MB-468) [%] | viability at 10 µM (MCF7 [7]) [%] |
| --- | --- | --- | --- | --- | --- | --- | --- | --- | --- | --- | --- | --- |
| Active | Active | – | – | – | – | – | – | CCOC(=O)c1ccc(Nc2nc(N3CCOCC3)c3ccccc3n2)cc1 | – | – | – | – |
| Active | Active | – | – | – | – | – | – | O=S(=O)(Nc1ncccn1)c1ccc(Nc2nc(N3CCOCC3)c3ccccc3n2)cc1 | – | – | – | – |
| – | – | 114 | 2.7 (≈ 1.15 µg/mL) | 24.5 | 1600 | – | – | O=C(Nc1ccc(-c2nc(N3CCOCC3)c3ccccc3n2)cc1)Nc1cncnc1 | 88 | 138 | 56 | 21 |
| Active | Active | 3.4 | < 2 | > 60 | 200 | – | – | NS(=O)(=O)c1ccc(NC(=O)Nc2ccc(-c3nc(N4CCOCC4)c4ccccc4n3)cc2)cc1 | 84 | 114 | 33 | 8 |
| Active | Active | – | – | – | – | – | – | O=S(=O)(Nc1ccccn1)c1ccc(Nc2nc(N3CCOCC3)c3ccccc3n2)cc1 | – | – | – | – |
| Active | Active | 5900 | 22.7 (≈ 9.7 µg/mL) | 44.9 | – | – | – | N=C(N)NS(=O)(=O)c1ccc(Nc2nc(N3CCOCC3)c3ccccc3n2)cc1 | – | – | – | – |
| Active | Active | – | – | – | – | – | – | CC(=O)c1ccc(Nc2nc(N3CCOCC3)c3ccccc3n2)cc1 | – | – | – | – |
| Active | Active | 18.5 | 6.1 (≈ 3.33 µg/mL) | > 60 | 300 | – | – | N=C(N)NS(=O)(=O)c1ccc(NC(=O)Nc2ccc(-c3nc(N4CCOCC4)c4ccccc4n3)cc2)cc1 | 92 | 152 | 51 | 30 |
| Active | Active | 26.1 | 3.1 (≈ 1.82 µg/mL) | > 60 | 1800 | – | – | O=C(Nc1ccc(-c2nc(N3CCOCC3)c3ccccc3n2)cc1)Nc1ccc(S(=O)(=O)Nc2nccs2)cc1 | 95 | 140 | 59 | 40 |
| Active | Active | – | < 2 | 37.8 | – | 84 | – | O=C(Nc1ccc(-c2nc(N3CCOCC3)c3ccccc3n2)cc1)Nc1ccc(S(=O)(=O)Nc2ccccn2)cc1 | – | – | – | – |
| Active | Active | – | 13.6 (≈ 7.92 µg/mL) | > 60 | – | 83 | – | O=C(Nc1ccc(-c2nc(N3CCOCC3)c3ccccc3n2)cc1)Nc1ccc(S(=O)(=O)Nc2ncccn2)cc1 | – | – | – | – |
| Active | Active | – | < 2 | 23.5 | – | 63 | 75 | O=C(Nc1ccc(-c2nc(N3CCOCC3)c3ccccc3n2)cc1)Nc1ccc(S(=O)(=O)Nc2ccccc2)cc1 | – | – | – | – |
| Active | Active | – | – | – | – | – | – | NS(=O)(=O)c1ccc(Nc2nc(N3CCOCC3)c3ccccc3n2)cc1 | – | – | – | – |

The remaining lines, values behind:

| Compound | inhibition [1] | inhibition [2] | IC50 [3] [nM] | solubility kinetic at 1.5 h [4] [µM] | half-life at 1 µM [5] [min] | IC50 (MCF7 [8]) [nM] | inhibition [9] [%] | inhibition [10] [%] | viability at 48 h, 10 µM [6] [%] | viability at 10 µM (MDA-MB-231) [%] | viability at 10 µM (MDA-MB-468) [%] | viability at 10 µM (MCF7 [7]) [%] |
| --- | --- | --- | --- | --- | --- | --- | --- | --- | --- | --- | --- | --- |
| O=C(NCCO)Nc1ccc(-c2nc(N3CCOCC3)c3ccccc3n2)cc1 | Active | Active | 185 | 200 (≈ 78.7 µg/mL) | 53.1 | 700 | – | – | 95 | 146 | 65 | 31 |
| CS(=O)(=O)Nc1ccc(NC(=O)Nc2ccc(-c3nc(N4CCOCC4)c4ccccc4n3)cc2)cc1 | Active | Active | 6.2 | 6.9 (≈ 3.58 µg/mL) | 60 | – | – | – | 38 | 137 | 66 | 8 |
| CNC(=O)c1ccc(NC(=O)Nc2ccc(-c3nc(N4CCOCC4)c4ccccc4n3)cc2)cc1 | Active | Active | 2.5 | < 2 | > 60 | 300 | – | – | 80 | 66 | 54 | 12 |
| CCC(=O)c1ccc(NC(=O)Nc2ccc(-c3nc(N4CCOCC4)c4ccccc4n3)cc2)cc1 | Active | Active | – | 4 (≈ 1.93 µg/mL) | > 60 | – | 77 | 73 | – | – | – | – |
| O=C(O)c1cccc(-c2nc(N3CCOCC3)c3ccccc3n2)c1 | Active | Active | – | – | – | – | – | – | – | – | – | – |
| O=C(Nc1ccc(CCO)cc1)Nc1ccc(-c2nc(N3CCOCC3)c3ccccc3n2)cc1 | Active | Active | 1.41 | 5.9 (≈ 2.77 µg/mL) | 38.2 | 300 | – | – | 63 | 192 | 74 | 7 |
| O=C(Nc1ccc(-c2nc(N3CCOCC3)c3ccccc3n2)cc1)Nc1ccc(S(=O)(=O)Nc2ccc(F)cc2)cc1 | Active | Active | – | < 2 | > 60 | – | 54 | 60 | – | – | – | – |
| N#Cc1cccc(-c2nc(N3CCOCC3)c3ccccc3n2)c1 | Active | Active | – | – | – | – | – | – | – | – | – | – |
| Oc1ccc(-c2nc(N3CCOCC3)c3ccccc3n2)cn1 | Active | Active | – | – | – | – | – | – | – | – | – | – |
| CNC(=O)Nc1ccc(-c2nc(N3CCOCC3)c3ccccc3n2)cc1 | Active | Active | 186 | 192 (≈ 69.8 µg/mL) | 8 | – | – | – | 71 | 180 | 96 | 34 |
| CC(=O)c1ccc(NC(=O)Nc2ccc(-c3nc(N4CCOCC4)c4ccccc4n3)cc2)cc1 | Active | Active | 16.6 | 2 (≈ 0.935 µg/mL) | > 60 | – | – | – | 20 | 74 | 42 | 22 |
| CCOC(=O)c1ccc(NC(=O)Nc2ccc(-c3nc(N4CCOCC4)c4ccccc4n3)cc2)cc1 | Active | Active | – | < 2 | 30.5 | – | 73 | 81 | – | – | – | – |
| O=C(Nc1ccc(-c2nc(N3CCOCC3)c3ccccc3n2)cc1)Nc1cccc(CO)c1 | Active | Active | 7.2 | 8.2 (≈ 3.74 µg/mL) | > 60 | 300 | – | – | 94 | 138 | 47 | 13 |
| O=C(Nc1ccc(CO)cc1)Nc1ccc(-c2nc(N3CCOCC3)c3ccccc3n2)cc1 | Active | Active | 2.4 | 14.3 (≈ 6.51 µg/mL) | > 60 | 200 | – | – | 86 | 208 | 60 | 7 |
| O=C(Nc1ccccc1)Nc1ccc(-c2nc(N3CCOCC3)c3ccccc3n2)cc1 | Active | Active | 12 | 8.1 (≈ 3.45 µg/mL) | > 60 | 1200 | – | – | 99 | 140 | 80 | 35 |
| O=C(Nc1ccc(-c2nc(N3CCOCC3)c3ccccc3n2)cc1)Nc1ccc(S(=O)(=O)Nc2ccc(F)cc2F)cc1 | Active | Active | – | 4.3 (≈ 2.65 µg/mL) | > 60 | – | 56 | 70 | – | – | – | – |
| Oc1cccc(-c2nc(N3CCOCC3)c3oc4ncccc4c3n2)c1 [PI-103] | – | – | – | 3.4 (≈ 1.18 µg/mL) | 7.1 | – | – | – | 42 | – | – | – |
